Laboratory results published in ChEMBL document CHEMBL4396897, “Potent 5-Cyano-6-phenyl-pyrimidin-Based Derivatives Targeting DCN1-UBE2M Interaction” (J Med Chem, 2019).
Active and inactive are the calls of the source.

Key:
[1] = biological target: T1, DCN1-like protein 1/NEDD8-conjugating enzyme Ubc12 (Homo sapiens) (UniProt Q96GG9+P61081); test: Inhibition of DCN1-UBE2M protein-protein interaction in human NCI-H1975 cells assessed as increase in NQO1 accumulation at 3 uM incubated for 24 hrs by Western blot analysis; type: cell-based
Summary of the method: (§1)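 H1975 and PC9 cells seeded at 1×10⁶ cells, incubated overnight, then treated 24h with compound (0, 0.3, 1, 10 and 20 μM in methods; 3 μM also listed in text). Lysates cleared at 12,000×g, 20 min, 4°C, protein by BCA, SDS–PAGE, nitrocellulose, primary antibodies overnight at 4°C, HRP secondary, ECL. Densitometry normalised to GAPDH; three experiments.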

[2] = biological target: T1, DCN1-like protein 1/NEDD8-conjugating enzyme Ubc12 (Homo sapiens); test: Inhibition of DCN1-UBE2M protein-protein interaction in human NCI-H1975 cells assessed as increase in NRF2 accumulation at 3 uM incubated for 24 hrs by Western blot analysis; type: cell-based; summary of the method: as §1
[3] = biological target: T1, DCN1-like protein 1/NEDD8-conjugating enzyme Ubc12 (Homo sapiens); test: Inhibition of DCN1-UBE2M protein-protein interaction in human PC9 cells assessed as increase in HO-1 accumulation at 3 uM incubated for 24 hrs by Western blot analysis; type: cell-based; summary of the method: as §1
[4] = biological target: T1, DCN1-like protein 1/NEDD8-conjugating enzyme Ubc12 (Homo sapiens); test: Inhibition of DCN1-UBE2M protein-protein interaction in human NCI-H1975 cells assessed as increase in HO-1 accumulation at 3 uM incubated for 24 hrs by Western blot analysis; type: cell-based; summary of the method: as §1
[5] = biological target: T1, DCN1-like protein 1/NEDD8-conjugating enzyme Ubc12 (Homo sapiens); test: Inhibition of DCN1-UBE2M protein-protein interaction in human PC9 cells assessed as increase in NRF2 accumulation at 3 uM incubated for 24 hrs by Western blot analysis; type: cell-based; summary of the method: as §1
[6] = biological target: T1, DCN1-like protein 1/NEDD8-conjugating enzyme Ubc12 (Homo sapiens); test: Inhibition of DCN1-UBE2M protein-protein interaction in human PC9 cells assessed as increase in NQO1 accumulation at 3 uM incubated for 24 hrs by Western blot analysis; type: cell-based; summary of the method: as §1
[7] = biological target: T2, NEDD8-activating enzyme E1 catalytic subunit (Homo sapiens) (UniProt Q8TBC4); test: Inhibition of NEDD8-activating enzyme E1C (unknown origin) assessed as effect on NEDD8/UBE2M complex formation at 10 to 20 uM pre-incubated for 10 mins followed by Mg-ATP addition after 60 mins by SDS-PAGE analysis
T2 sequence (whole entry): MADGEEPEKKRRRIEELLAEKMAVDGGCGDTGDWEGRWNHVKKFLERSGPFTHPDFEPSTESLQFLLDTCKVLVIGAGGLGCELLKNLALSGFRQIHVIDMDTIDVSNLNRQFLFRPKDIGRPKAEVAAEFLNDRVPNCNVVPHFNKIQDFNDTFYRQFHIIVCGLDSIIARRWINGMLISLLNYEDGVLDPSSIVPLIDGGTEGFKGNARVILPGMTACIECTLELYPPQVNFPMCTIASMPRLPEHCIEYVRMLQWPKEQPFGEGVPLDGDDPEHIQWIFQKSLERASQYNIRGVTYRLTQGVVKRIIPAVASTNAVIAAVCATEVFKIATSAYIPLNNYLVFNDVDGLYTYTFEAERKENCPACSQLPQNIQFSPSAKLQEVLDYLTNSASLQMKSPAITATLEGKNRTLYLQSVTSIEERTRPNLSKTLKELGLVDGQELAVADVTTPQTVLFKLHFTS
Summary of the method: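 Cell-free NEDD8~UBE2M formation: NEDD8 E1 mixed with NEDD8, UBE2M and compound (10 and 20µM reference inhibitor, or 1, 10 and 100µM test compound) in reaction buffer, 10 min at room temperature. Started with Mg-ATP, incubated 60 min at 37°C, then 1mM DTT and non-reducing loading buffer added. Resolved on 12% SDS-PAGE.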

Measured: inhibition

T1 sequence (P61081 whole entry, looked up): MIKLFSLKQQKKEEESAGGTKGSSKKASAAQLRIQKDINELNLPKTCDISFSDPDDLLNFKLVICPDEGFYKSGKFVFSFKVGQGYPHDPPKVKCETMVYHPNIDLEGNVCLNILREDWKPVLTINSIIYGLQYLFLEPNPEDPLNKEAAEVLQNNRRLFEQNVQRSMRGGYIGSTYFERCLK
T1 sequence (Q96GG9 whole entry, looked up): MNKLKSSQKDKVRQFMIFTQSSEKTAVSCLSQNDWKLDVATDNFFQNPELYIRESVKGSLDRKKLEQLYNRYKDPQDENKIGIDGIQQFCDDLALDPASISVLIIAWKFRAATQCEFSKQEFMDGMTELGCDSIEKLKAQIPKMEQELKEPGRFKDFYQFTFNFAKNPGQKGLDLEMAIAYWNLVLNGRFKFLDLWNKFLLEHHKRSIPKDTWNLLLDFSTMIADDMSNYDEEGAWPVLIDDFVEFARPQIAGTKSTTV

NS(=O)(=O)OC[C@@H]1C[C@@H](n2ccc3c(N[C@H]4CCc5ccccc54)ncnc32)C[C@@H]1O
active: all assays above
